According to ChEMBL document CHEMBL3792374, “Discovery of a ring-opened derivative of 3-n-butylphthalide bearing NO/H2S-donating moieties as a potential anti-ischemic stroke agent” (Eur J Med Chem, 2016):

Test: Antiplatelet activity in rabbit platelet-rich plasma assessed as inhibition of ADP-induced platelet aggregation at 0.1 mM preincubated for 5 mins followed by addition of ADP measured within 5 mins by Borns turbidimetric method
Type: functional
Details: Oryctolagus cuniculus
Outline: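 Rabbit carotid blood was citrated (3.8%, 9:1). PRP was obtained at 500 g for 10 min and PPP at 3000 g for 10 min. PRP was preincubated in duplicate for 5 min at 37 °C with 0.1 mM compound, plus carboxy-PTIO or BSS where indicated. ADP was then added and maximal light transmission recorded within 5 min, within 3 h of blood collection. Inhibition % was calculated versus control. Mean ± SD of three independent experiments.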

Structure (SMILES) | inhibition at 100 µM
CCCCC(OC(=O)CN1CCN(CCCCCOc2ccc(-c3cc(=S)ss3)cc2)CC1)c1ccccc1C(=O)Oc1ccc(/C=C/C(=O)OCCCCO[N+](=O)[O-])cc1OC (racemic) | 19.7%
CCCCC(OC(=O)CN1CCN(CCCOc2ccc(-c3cc(=S)ss3)cc2)CC1)c1ccccc1C(=O)Oc1ccc(/C=C/C(=O)OCCO[N+](=O)[O-])cc1OC (racemic) | 19.7%
CCCCC(OC(=O)CN1CCN(CCOc2ccc(-c3cc(=S)ss3)cc2)CC1)c1ccccc1C(=O)Oc1ccc(/C=C/C(=O)OCCO[N+](=O)[O-])cc1OC (racemic) | 19.7%
CCCCC(OC(=O)CN1CCN(CCCOc2ccc(-c3cc(=S)ss3)cc2)CC1)c1ccccc1C(=O)Oc1ccc(/C=C/C(=O)OCCCCCCO[N+](=O)[O-])cc1OC (racemic) | 19.7%
CCCCC(OC(=O)CN1CCN(CCCCCOc2ccc(-c3cc(=S)ss3)cc2)CC1)c1ccccc1C(=O)Oc1ccc(/C=C/C(=O)OCCCCCCO[N+](=O)[O-])cc1OC (racemic) | 19.7%
CCCCC(OC(=O)CN1CCN(CCCCCOc2ccccc2)CC1)c1ccccc1C(=O)Oc1ccc(/C=C/C(=O)OCCO[N+](=O)[O-])cc1OC (racemic) | 19.8%
CCCCC(OC(=O)CN1CCN(CCOc2ccc(-c3cc(=S)ss3)cc2)CC1)c1ccccc1C(=O)Oc1ccc(/C=C/C(=O)OCCCCO[N+](=O)[O-])cc1OC (racemic) | 19.7%
CCCCC(OC(=O)CCl)c1ccccc1C(=O)Oc1ccc(/C=C/C(=O)OCCO[N+](=O)[O-])cc1OC (racemic) | 18%
CCCCC(OC(=O)CN1CCN(CCCCOc2ccc(-c3cc(=S)ss3)cc2)CC1)c1ccccc1C(=O)Oc1ccc(/C=C/C(=O)OCCO[N+](=O)[O-])cc1OC (racemic) | 19.7%
S=c1cc(-c2ccc(OCCCCCN3CCNCC3)cc2)ss1 | 16.8%
CCCCC(OC(=O)CN1CCN(CCCCCOc2ccc(-c3cc(=S)ss3)cc2)CC1)c1ccccc1C(=O)Oc1ccc(/C=C/C(=O)OC)cc1OC (racemic) | 27.8%
